# The list is not random: actives were taken first. Their share in the collection is about 2.5%.
# NR2E3 ag-1: activates human NR2E3 receptor; inhibition of corepressor binding, % at 3.98 µM; Q9Y5X4; 360,000 tested, 0.35% active; CHO-S Gal4-NCOR/VP16-NR2E3 two-hybrid, luciferase;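 active = inhibition above the mean of all tested compounds plus 3 SD, cut at about 70% in these data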;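 note: 0% = DMSO with NR2E3 transfected cells and 100% = cells lacking NR2E3 construct; higher means lower luciferase signal from less NR2E3 corepressor binding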
# KLK7 zymogen act: activates the human kallikrein-7 zymogen; 370,000 tested, 0.9% active; P49862; purified proKLK7, EDANS-DABCYL substrate fluorescence; 100% is mature enzyme control, 0% vehicle; AID 652039; activation, % at 7 µM;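 active = activation above the mean of all tested compounds plus 3 SD, computed per campaign excluding outliers beyond control limits, cut at about 13% in these data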
# NR2E3 ag-2: agonists of human nuclear receptor NR2E3; 320,000 tested, 0.12% active; Q9Y5X4; inhibition of corepressor binding, % at 4.78 µM; GST-NR2E3/biotin-RetCOR TR-FRET, 1536-well;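 active = percent inhibition above the cutoff of mean plus 3 SD of all tested compounds, set per screening campaign, cut at about 20% in these data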;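 note: 0% = DMSO wells and 100% = biotin wells as full block of FRET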
#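 System: GST-NR2E3 and biotin-RetCOR proteins; probe or stimulus: 7 nM biotin-RetCOR; doses: compound at 4.8 µM, single dose; schedule: Compound–protein incubation for 5 h at 4 °C; detection: time-resolved FRET; read-out: percent inhibition; controls: biotin wells as high control, 0.6% DMSO wells as low control; format: 1536-well plates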
# ADAM10 inh: inhibits human ADAM10; O14672; recombinant ADAM10, EDANS/DABCYL FRET peptide cleavage, 3 h; inhibition, % at 7 µM; 370,000 tested, 0.62% active;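 active = inhibition above a per-campaign cutoff equal to the mean of compounds falling between control-based bounds plus 3 SD, cut at about 20% in these data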;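 note: 0% = DMSO wells while the 100% control is not disclosed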
# Target sequence (O14672 214-748 limits assumed): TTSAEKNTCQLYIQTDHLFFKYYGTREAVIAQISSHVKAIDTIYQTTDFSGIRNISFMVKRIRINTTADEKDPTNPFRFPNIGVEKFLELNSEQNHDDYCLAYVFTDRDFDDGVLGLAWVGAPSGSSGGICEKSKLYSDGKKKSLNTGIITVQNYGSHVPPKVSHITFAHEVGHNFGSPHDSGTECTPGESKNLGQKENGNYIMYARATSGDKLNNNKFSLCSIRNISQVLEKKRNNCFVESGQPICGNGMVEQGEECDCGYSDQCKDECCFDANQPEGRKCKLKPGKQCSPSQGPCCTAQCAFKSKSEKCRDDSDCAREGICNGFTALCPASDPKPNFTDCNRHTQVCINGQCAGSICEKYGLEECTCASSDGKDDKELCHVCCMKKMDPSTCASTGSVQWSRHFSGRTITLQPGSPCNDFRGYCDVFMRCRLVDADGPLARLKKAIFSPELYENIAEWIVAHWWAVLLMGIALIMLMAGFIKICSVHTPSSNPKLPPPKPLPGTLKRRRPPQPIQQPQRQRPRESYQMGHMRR
# GASC-1 inh: blocks human GASC-1 demethylase activity. Q9H3R0. GST-JMJD2C(1-420) H3K9me3 demethylation, DELFIA europium. inhibition, % at 2.35 µM. 330,000 tested, 0.069% active. AID 2099;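 active = more than half of a compound's replicate wells show inhibition beyond 50%, single wells judged on their own value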;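 note: signal counts dimethyl H3K9 product captured on neutravidin plate; 0% = median of DMSO wells and 100% = 0.3 times that DMSO median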
# ADAM17 inh: ADAM17 inhibition, QFRET primary screen; inhibition, % at 6.95 µM; 370,000 tested, 0.83% active; recombinant ADAM17, EDANS/DABCYL FRET peptide cleavage; P78536; AID 720648;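 active = inhibition above the mean of compounds lying between control limits plus 3 SD, set per campaign, cut at about 8.5% in these data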;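 note: 0% = DMSO-only wells as the low control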
# ADAM10 ctr: inhibits human ADAM10 in ADAM17 exosite counter-screen; shares compounds with ADAM17 inh; recombinant ADAM10, EDANS/DABCYL FRET peptide cleavage, 3 h; inhibition, % at 6.95 µM; 2,900 tested, 47% active; AID 743256;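 active = mean inhibition over the triplicate runs exceeds the activity threshold set in the earlier primary screen, cut at about 20% in these data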;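 note: 0% = DMSO wells and 100% = marimastat wells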
# ADAM17 confirm: confirmation of inhibitors of human ADAM17 | shares compounds with ADAM17 inh | recombinant ADAM17, EDANS/DABCYL QFRET peptide cleavage | inhibition, % at 6.95 µM | 2,900 tested, 65% active | AID 743257;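 active = mean inhibition across replicates above the hit cutoff set in the primary screen, cut at about 8.5% in these data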;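 note: 0% = DMSO wells and 100% = marimastat wells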
# * marks the source's active call; other numbers are inactive results; i = inactive; · = no result given.
SMILES,NR2E3 ag-1,KLK7 zymogen act,NR2E3 ag-2,ADAM10 inh,GASC-1 inh,ADAM17 inh,ADAM10 ctr,ADAM17 confirm
COc1ccc(CCN2C(=O)c3ccccc3NC2c2cc(Cl)c(O)c(OC)c2)cc1 (stereo not drawn),-14,4,-1,-214,-2,-78,·,·
CCCn1c(O)c(N=NC(=O)CNC(=O)Cc2ccc(OC)cc2)c2ccccc21,11,0,3,1,-8,9.7*,5,6
COc1cc(OC)cc(N(C(=O)C2COc3ccccc3O2)C(C(=O)NC2CCCCC2)c2ccc(O)cc2)c1 (stereo not drawn),-14,0,0,15,-4,11*,15,10*
O=S(=O)(c1cccs1)N1CCC(CO)(Cc2ccc(Cl)cc2)CC1,4,0,0,17,-18,12*,1,8
COc1cccc(NC(=O)Cc2csc(NC(=O)Nc3ccccc3OC)n2)c1,-4,1,1,3,1,10*,35*,18*
CCCCC(=O)Nc1c(-c2ccc(OC)c(OC)c2)c(=O)c2ccccc2n1C,-3,0,0,1,-7,-1,·,·
Cc1ccc(C(C(=O)NCc2ccco2)N(CCc2ccccc2)C(=O)Cn2nnc3ccccc32)o1 (stereo not drawn),-19,0,·,7,·,10*,18,10*
Cc1ccc(S(=O)(=O)NN2C(=O)c3ccccc3NC2c2ccco2)cc1 (stereo not drawn),-46,5,3,-66,-7,-22,·,·
CCOC(=O)c1ccc(NC(=O)C2(c3ccc(Cl)cc3)CCCC2)cc1,-17,0,0,1,6,-7,·,·
CC(=O)Nc1ccc(NC(=O)C(C)OC(=O)C23CC4CC(CC(Cl)(C4)C2)C3)cc1 (stereo not drawn),-11,1,·,-4,5,9.9*,6,6
COC(=O)c1c(-c2cccc3ccccc23)csc1NC(=O)Cc1ccc(OC)c(OC)c1,24,-1,2,17,-8,10*,14,10*
O=C(NCc1ccc(F)cc1)c1noc2c1CCCC2,-15,·,7,·,-6,·,·,·
CCC(=O)c1ccc(OCC(=O)OCC(=O)NC2CCCCCCC2)cc1,5,0,0,1,-13,9.5*,9,8.8*
O=C(NCC(c1ccc(F)cc1)N1CCOCC1)c1ccc(Br)o1 (stereo not drawn),20,0,4,1,97,11*,19,11*
COCCCN1C(=O)[C@H](CC(=O)NCCCN2CCCC2=O)[C@]2(C(=O)OC)CCCCC=C12,·,1,·,4,·,3,·,·
Cc1cc(F)ccc1-c1cc(C(=O)NCc2ccc(C(F)(F)F)cc2)[nH]n1,34,0,·,14,·,11*,24*,13*
OC[C@@H]1[C@@H](c2ccc(F)cc2)C(c2ccccc2)=NN1c1ccccc1,-16,-93,·,i,·,i,·,·
CC(C)=CCc1c(O)ccc2c1OC(c1ccc(O)c(O)c1)CC2=O (stereo not drawn),-19,-4,-2,-20,14,-2,·,·
COc1ccc(C2CC(c3ccccc3)=NN2C(=O)CN2N=NC3C(=O)N(c4cccc(F)c4)C(=O)C32)cc1 (stereo not drawn),-5,-2,-3,13,-1,14*,9,4
CC(C)c1ccc(NC(=O)c2ccc(NS(C)(=O)=O)cc2)cc1,-13,0,4,12,-6,5,·,·
O=[N+]([O-])c1cc(CN2CCC(O)CC2)ccc1Cl,-11,-1,1,3,-1,-1,·,·
O=C(CNC(=S)N(Cc1ccccc1)Cc1ccccc1F)NCc1ccccc1,-12,0,1,12,11,9.1*,30*,13*
Cc1ccc(-c2cc(C(=O)Nc3ccccc3C(N)=O)c3ccccc3n2)o1,7,0,4,-31,3,-13,·,·
Cc1ccccc1C1c2[nH]c3ccccc3c2C[C@H]2C(=O)N(C3CCN(Cc4ccccc4)CC3)CC(=O)N12 (stereo partly drawn),-5,2,-1,18,1,8.7*,26*,14*
CCN1C(=O)c2cccc3c(NC(=O)c4ccccc4)ccc1c23,-8,0,-1,-7,-5,-2,·,·
SMILES,NR2E3 ag-1,KLK7 zymogen act,NR2E3 ag-2,ADAM10 inh,GASC-1 inh,ADAM17 inh,ADAM10 ctr,ADAM17 confirm
COCc1cc(C)nc(SCC(=O)Nc2cccc(C)c2C)c1C#N,-20,0,-1,0,3,-4,·,·
CCOc1cc(C(=O)OCC(=O)Nc2ccc(SC(F)F)cc2)cc(OCC)c1OCC,0,0,3,19,5,10*,38*,18*
OC(c1ccc(-c2ccccc2)cc1)c1ncc(-c2ccc(C(F)(F)F)cc2)[nH]1 (stereo not drawn),-5,0,·,6,·,9.1*,23*,13*
C=C1CC2(CC(c3ccccc3)OC(c3ccccc3)C2)OC1=O (stereo not drawn),30,0,·,15,·,9.6*,-8,-1
Cc1ccc(S(=O)(=O)N2CCCCC2)cc1NC(=O)CNc1ccc(C(F)(F)F)cc1,1,0,-1,17,1,9.4*,17,11*
Cc1ccccc1OCCCSc1nc2ccccc2[nH]1,-13,0,-2,19,1,8.8*,15,10*
Cc1ccc(-c2nnn(CCC(=O)N3CCCCC3C)n2)cc1 (stereo not drawn),-34,0,1,6,1,9.5*,14,7
COc1ccc(OCC(=O)Nc2c(Cl)ccc3nsnc23)cc1,-8,0,·,7,-27,2,·,·
C#CCNC(=O)C[C@H]1C[C@@]2(C(=O)OC)C(=C[C@H](C3CCCC3)O[C@@H]2C)N(Cc2ccco2)C1=O,·,1,·,-5,·,-5,·,·
Cc1cccc([C@@H]2[C@@H]3C(=O)N(Cc4ccccc4)C(=O)[C@@H]3[C@]3(Cc4ccc(Cl)cc4)C(=O)N(c4ccccc4)C(=O)N23)c1,-24,1,1,7,-10,-3,·,·
C[C@H](CO)N1C[C@H](C)[C@@H](CN(C)C(=O)Nc2ccc3c(c2)OCO3)Oc2ccc(NC(=O)Nc3ccc(C(F)(F)F)cc3)cc2C1=O,-55,0,·,19,4,11*,21*,15*
CN(c1ccc(OCC(=O)OCC(=O)c2c(N)n(C)c(=O)n(C)c2=O)cc1)S(=O)(=O)c1ccc2ccccc2c1,-4,0,-2,18,9,9.3*,23*,10*

# Bioassay records as filed in PubChem BioAssay.
